Data: ChEMBL document CHEMBL1165943, “Design and synthesis of new anticancer pyrimidines with multiple-kinase inhibitory effect” (Bioorg Med Chem, 2010)
pIC50: −log10 of the molar value. Several values for one entry are separate records, joined by “and”; a condition that tells them apart may be missing. Equal values may be shown once. Activity calls are given as the source filed them. No cut-off for these calls is given here.

Experiments:
OVCAR-8 = experiment: Growth inhibition of human OVCAR8 cells after 48 hrs by sulforhodamine B assay; format: functional, cell-based; settings: for CC50: read-out: LC50 (the source's name)
Method in brief: (§1)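 Cells grown in RPMI 1640 with 5% FBS and 2 mM L-glutamine, seeded at 5,000–40,000 cells/well according to doubling time. After 24 h, time-zero plates are TCA-fixed. Five concentrations (10-fold or ½log dilutions, DMSO stocks) are applied for 48 h at 37 °C, 5% CO₂. Cells are TCA-fixed, SRB-stained and read at 515 nm. IC₅₀ is taken from [(Ti−Tz)/(C−Tz)]×100 = 50.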

BT-549 = experiment: Growth inhibition of human BT549 cells after 48 hrs by sulforhodamine B assay; format: functional, cell-based; settings: BT-549, 48 h; for CC50: read-out: LC50 (the source's name)
Method in brief: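 Five-dose SRB assay. Cells in RPMI 1640 with 5% FBS and 2 mM L-glutamine were seeded at 5,000–40,000 cells/well, with a TCA-fixed time-zero plate (Tz) taken at 24 h. Compound stocks were in DMSO, serially diluted 10-fold or ½-log to five concentrations, and incubated 48 h at 37 °C. Plates were stained with SRB and read at 515 nm. IC₅₀ was taken where [(Ti−Tz)/(C−Tz)]×100 = 50.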

MDA-MB-468 = experiment: Growth inhibition of human MDA-MB-468 cells after 48 hrs by sulforhodamine B assay; format: functional, cell-based; settings: MDA-MB-468, 48 h; method in brief: as §1
HL-60(TB) = experiment: Cytotoxicity against human HL-60(TB) cells assessed as cell growth at 0.001 uM after 48 hrs by sulforhodamine B assay; format: functional; settings: HL-60, 48 h, read-out: Activity
Method in brief: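 Five-concentration HL-60(TB) test in RPMI 1640 with 5% FBS and 2 mM L-glutamine. Cells are plated at 5,000–40,000/well and a TCA-fixed time-zero plate is read at drug addition after 24 h. Drug is dissolved in DMSO and given as five 10-fold or ½log dilutions for 48 h at 37 °C, 5% CO2. Settled cells are fixed with TCA, stained with SRB and read at 515 nm.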

[1] = Cytotoxicity against human Hs 578T cells assessed as cell growth at 0.001 uM after 48 hrs by sulforhodamine B assay; format: functional; settings: read-out: Activity
SNB-75 [2] = experiment: Cytotoxicity against human SNB75 cells assessed as cell growth at 10 uM after 48 hrs by sulforhodamine B assay; format: functional; settings: SNB-75, 48 h, read-out: Activity
SF-295 = experiment: Cytotoxicity against human SF295 cells assessed as cell growth at 0.01 uM after 48 hrs by sulforhodamine B assay; format: functional; settings: SF-295, 48 h, read-out: Activity
SK-MEL-2 = experiment: Cytotoxicity against human SK-MEL-2 cells assessed as cell growth at 0.01 uM after 48 hrs by sulforhodamine B assay; format: functional; settings: SK-MEL-2, 48 h, read-out: Activity
RXF 393 [3] = experiment: Cytotoxicity against human RXF393 cells assessed as cell growth at 100 nM after 48 hrs by sulforhodamine B assay; format: functional; settings: RXF 393, 48 h, read-out: Activity
OVCAR-5 [4] = experiment: Cytotoxicity against human OVCAR5 cells assessed as cell growth at 10 uM after 48 hrs by sulforhodamine B assay; format: functional; settings: OVCAR-5, 48 h, read-out: Activity
786-0 = experiment: Cytotoxicity against human 786-0 cells assessed as cell growth at 10 uM after 48 hrs by sulforhodamine B assay; format: functional; settings: 786-0, 48 h, read-out: Activity
Method in brief: (§2)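 Cells grown in RPMI 1640 with 5% FBS and 2 mM L-glutamine, seeded at 5,000–40,000 cells/well by doubling time. Time-zero plates TCA-fixed after 24 h. Five concentrations (10-fold or half-log dilutions from DMSO stock) added; 48 h at 37 °C, 5% CO2. Cold TCA fixation (final 10%, 60 min, 4 °C), 0.4% SRB stain, dye solubilized in 10 mM trizma base, A515.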

MCF7 [5] = experiment: Cytotoxicity against human MCF7 cells assessed as cell growth at 10 uM after 48 hrs by sulforhodamine B assay; format: functional; settings: MCF7, 48 h, read-out: Activity
MDA-MB-231 = experiment: Cytotoxicity against human MDA-MB-231 cells assessed as cell growth at 100 nM after 48 hrs by sulforhodamine B assay; format: functional; settings: MDA-MB-231, 48 h, read-out: Activity
NCI-H522 = experiment: Cytotoxicity against human NCI-H522 cells assessed as cell growth at 1 uM after 48 hrs by sulforhodamine B assay; format: functional; settings: NCI-H522, 48 h, read-out: Activity
OVCAR-5 [6] = experiment: Cytotoxicity against human OVCAR5 cells assessed as cell growth at 0.01 uM after 48 hrs by sulforhodamine B assay; format: functional; settings: OVCAR-5, 48 h, read-out: Activity
CAKI-1 = experiment: Cytotoxicity against human Caki1 cells assessed as cell growth at 0.01 uM after 48 hrs by sulforhodamine B assay; format: functional; settings: CAKI-1, 48 h, read-out: Activity; method in brief: as §2
RXF 393 [7] = experiment: Cytotoxicity against human RXF393 cells assessed as cell growth at 1 uM after 48 hrs by sulforhodamine B assay; format: functional; settings: RXF 393, 48 h, read-out: Activity
MCF7 [8] = experiment: Cytotoxicity against human MCF7 cells assessed as cell growth at 1 uM after 48 hrs by sulforhodamine B assay; format: functional; settings: MCF7, 48 h, read-out: Activity
NCI-H460 = experiment: Cytotoxicity against human NCI-H460 cells assessed as cell growth at 10 uM after 48 hrs by sulforhodamine B assay; format: functional; settings: NCI-H460, 48 h, read-out: Activity
SNB-75 [9] = experiment: Growth inhibition of human SNB75 cells after 48 hrs by sulforhodamine B assay; format: functional, cell-based; settings: for CC50: read-out: LC50 (the source's name); method in brief: as §1
U-251 = experiment: Growth inhibition of human U251 cells after 48 hrs by sulforhodamine B assay; format: functional, cell-based; settings: for CC50: read-out: LC50 (the source's name); method in brief: as §1
Malme-3M = experiment: Growth inhibition of human MALME-3M cells after 48 hrs by sulforhodamine B assay; format: functional, cell-based; method in brief: as §1
[10] = target: Hepatocyte growth factor receptor (Homo sapiens) (UniProt P08581); experiment: Inhibition of c-MET at 10 uM by HotSpot assay
Chain of Hepatocyte growth factor receptor (Homo sapiens) (P08581 whole entry): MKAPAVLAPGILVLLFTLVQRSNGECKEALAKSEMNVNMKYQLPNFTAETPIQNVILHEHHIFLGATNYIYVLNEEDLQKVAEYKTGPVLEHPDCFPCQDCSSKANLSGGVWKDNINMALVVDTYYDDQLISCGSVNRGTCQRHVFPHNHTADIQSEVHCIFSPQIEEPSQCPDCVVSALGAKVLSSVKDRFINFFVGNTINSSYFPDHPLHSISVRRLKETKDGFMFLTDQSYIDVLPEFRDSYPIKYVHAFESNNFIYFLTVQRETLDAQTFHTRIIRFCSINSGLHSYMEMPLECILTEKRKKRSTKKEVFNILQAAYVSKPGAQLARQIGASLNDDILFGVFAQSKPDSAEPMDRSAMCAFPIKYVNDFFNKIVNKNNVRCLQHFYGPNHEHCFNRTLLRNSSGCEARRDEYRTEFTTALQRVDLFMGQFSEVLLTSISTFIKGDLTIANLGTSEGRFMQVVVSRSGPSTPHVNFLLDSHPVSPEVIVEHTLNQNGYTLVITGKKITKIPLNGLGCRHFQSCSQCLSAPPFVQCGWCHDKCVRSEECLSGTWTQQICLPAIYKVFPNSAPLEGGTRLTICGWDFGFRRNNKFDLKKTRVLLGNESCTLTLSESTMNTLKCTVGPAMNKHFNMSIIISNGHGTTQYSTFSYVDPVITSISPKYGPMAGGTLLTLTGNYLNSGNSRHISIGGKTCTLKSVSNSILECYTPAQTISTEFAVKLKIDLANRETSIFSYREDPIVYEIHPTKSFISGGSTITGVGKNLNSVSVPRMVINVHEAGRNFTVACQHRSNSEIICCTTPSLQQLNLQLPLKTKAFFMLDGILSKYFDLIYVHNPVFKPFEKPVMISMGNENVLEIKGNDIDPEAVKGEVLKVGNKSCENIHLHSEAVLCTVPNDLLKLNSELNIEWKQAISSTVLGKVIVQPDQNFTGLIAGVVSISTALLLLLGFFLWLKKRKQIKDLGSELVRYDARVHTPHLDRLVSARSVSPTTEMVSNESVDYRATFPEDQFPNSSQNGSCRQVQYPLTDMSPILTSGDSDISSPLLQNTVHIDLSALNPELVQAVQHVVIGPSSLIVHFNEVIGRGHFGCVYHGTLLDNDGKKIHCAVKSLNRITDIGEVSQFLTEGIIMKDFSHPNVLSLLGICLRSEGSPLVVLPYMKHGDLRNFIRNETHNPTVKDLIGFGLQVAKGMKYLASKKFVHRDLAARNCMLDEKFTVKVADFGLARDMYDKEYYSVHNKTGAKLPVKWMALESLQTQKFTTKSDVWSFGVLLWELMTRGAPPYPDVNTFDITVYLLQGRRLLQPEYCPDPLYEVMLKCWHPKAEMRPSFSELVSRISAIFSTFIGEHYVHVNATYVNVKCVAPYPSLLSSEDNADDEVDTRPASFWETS

[11] = target: Serine/threonine-protein kinase Chk1 (Homo sapiens) (UniProt O14757); experiment: Inhibition of CHK1 at 10 uM by HotSpot assay
Chain of Serine/threonine-protein kinase Chk1 (Homo sapiens) (O14757 whole entry): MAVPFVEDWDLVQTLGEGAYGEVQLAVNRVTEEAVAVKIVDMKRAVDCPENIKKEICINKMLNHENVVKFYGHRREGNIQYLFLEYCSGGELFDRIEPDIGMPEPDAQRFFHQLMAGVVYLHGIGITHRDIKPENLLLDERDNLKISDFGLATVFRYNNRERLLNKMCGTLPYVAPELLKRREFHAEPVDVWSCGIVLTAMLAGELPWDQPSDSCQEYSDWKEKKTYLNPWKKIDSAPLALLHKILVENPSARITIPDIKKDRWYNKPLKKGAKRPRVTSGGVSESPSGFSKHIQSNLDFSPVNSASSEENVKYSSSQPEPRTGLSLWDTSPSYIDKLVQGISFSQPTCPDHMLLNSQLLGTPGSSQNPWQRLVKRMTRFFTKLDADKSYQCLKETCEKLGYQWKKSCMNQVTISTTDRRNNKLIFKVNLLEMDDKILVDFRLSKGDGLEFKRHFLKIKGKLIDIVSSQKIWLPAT

[12] = target: Glycogen synthase kinase-3 beta (Homo sapiens) (UniProt P49841); experiment: Inhibition of GSK3-beta at 10 uM by HotSpot assay
Chain of Glycogen synthase kinase-3 beta (Homo sapiens) (P49841 whole entry, looked up): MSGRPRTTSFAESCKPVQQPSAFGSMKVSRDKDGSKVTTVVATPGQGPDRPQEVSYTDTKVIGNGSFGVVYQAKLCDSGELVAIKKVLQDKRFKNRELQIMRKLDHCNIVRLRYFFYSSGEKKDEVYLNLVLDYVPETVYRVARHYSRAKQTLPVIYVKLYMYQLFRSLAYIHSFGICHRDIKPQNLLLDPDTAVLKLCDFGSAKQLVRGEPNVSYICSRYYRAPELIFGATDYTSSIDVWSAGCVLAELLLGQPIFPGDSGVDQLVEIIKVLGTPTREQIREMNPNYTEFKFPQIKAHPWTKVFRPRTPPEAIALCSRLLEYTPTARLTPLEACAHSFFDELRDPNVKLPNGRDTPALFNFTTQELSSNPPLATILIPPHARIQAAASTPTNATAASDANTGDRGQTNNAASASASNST

[13] = target: Platelet-derived growth factor receptor beta (Homo sapiens) (UniProt P09619); experiment: Inhibition of PDGFRbeta at 10 uM by HotSpot assay
Chain of Platelet-derived growth factor receptor beta (Homo sapiens) (P09619 whole entry): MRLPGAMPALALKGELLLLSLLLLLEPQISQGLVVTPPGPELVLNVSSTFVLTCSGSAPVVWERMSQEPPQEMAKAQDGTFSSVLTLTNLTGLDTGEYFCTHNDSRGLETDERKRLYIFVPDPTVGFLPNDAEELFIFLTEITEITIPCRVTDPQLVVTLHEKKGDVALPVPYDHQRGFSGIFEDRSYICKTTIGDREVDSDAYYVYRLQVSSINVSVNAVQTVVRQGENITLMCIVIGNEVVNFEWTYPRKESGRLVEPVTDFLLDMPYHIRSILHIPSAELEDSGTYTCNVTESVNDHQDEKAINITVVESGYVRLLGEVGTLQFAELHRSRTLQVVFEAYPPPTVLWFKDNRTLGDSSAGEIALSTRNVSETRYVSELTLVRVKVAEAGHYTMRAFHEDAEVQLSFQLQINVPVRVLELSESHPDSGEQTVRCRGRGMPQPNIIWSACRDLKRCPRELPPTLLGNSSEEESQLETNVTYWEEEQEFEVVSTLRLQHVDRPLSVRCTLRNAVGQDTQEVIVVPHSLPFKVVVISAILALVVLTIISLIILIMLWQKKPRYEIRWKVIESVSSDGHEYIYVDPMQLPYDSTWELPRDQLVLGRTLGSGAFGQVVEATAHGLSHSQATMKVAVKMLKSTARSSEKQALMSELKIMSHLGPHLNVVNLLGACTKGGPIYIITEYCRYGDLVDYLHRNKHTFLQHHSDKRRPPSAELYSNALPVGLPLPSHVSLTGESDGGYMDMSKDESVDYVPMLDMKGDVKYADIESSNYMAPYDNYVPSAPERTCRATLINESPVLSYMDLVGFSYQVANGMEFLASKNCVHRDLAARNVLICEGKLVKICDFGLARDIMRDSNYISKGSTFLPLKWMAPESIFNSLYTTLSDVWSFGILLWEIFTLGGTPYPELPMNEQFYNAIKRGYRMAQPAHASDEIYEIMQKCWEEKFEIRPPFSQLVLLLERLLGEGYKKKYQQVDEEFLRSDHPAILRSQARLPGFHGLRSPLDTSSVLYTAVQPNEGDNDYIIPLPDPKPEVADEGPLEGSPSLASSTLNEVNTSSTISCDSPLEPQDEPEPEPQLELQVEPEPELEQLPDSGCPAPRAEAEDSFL

[14] = target: RAF proto-oncogene serine/threonine-protein kinase (Homo sapiens) (UniProt P04049); experiment: Inhibition of RAF1 at 10 uM by HotSpot assay
Chain of RAF proto-oncogene serine/threonine-protein kinase (Homo sapiens) (P04049 whole entry): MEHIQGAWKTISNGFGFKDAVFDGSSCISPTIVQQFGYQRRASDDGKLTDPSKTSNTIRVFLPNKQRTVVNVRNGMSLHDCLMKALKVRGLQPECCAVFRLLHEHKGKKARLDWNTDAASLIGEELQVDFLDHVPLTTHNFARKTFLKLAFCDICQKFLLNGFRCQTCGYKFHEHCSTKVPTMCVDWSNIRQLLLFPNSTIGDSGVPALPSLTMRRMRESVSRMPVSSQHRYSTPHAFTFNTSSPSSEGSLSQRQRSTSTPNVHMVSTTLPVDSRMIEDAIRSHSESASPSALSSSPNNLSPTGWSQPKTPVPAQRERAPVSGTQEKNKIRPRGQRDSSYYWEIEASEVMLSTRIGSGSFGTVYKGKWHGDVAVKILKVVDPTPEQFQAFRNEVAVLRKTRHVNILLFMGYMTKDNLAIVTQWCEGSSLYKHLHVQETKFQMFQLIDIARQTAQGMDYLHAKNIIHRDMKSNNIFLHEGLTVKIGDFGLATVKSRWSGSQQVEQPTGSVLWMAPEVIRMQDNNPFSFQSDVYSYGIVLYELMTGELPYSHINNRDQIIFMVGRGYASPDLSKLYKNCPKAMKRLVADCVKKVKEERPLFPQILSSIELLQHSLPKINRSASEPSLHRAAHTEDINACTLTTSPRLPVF

## CC(=O)c1ccccc1-c1ccc(-c2ccnc(NC(=O)Nc3cc(N4CCOCC4)cc(C(F)(F)F)c3)n2)cn1
OVCAR-8; Homo sapiens, OVCAR-8, 48 h
  TGI: > 100 µM
  CC50: > 100 µM
OVCAR-8; ovcar-8
  IC50: Not Active
BT-549
  TGI: > 100 µM
  CC50: > 100 µM
MDA-MB-468
  GI50: > 100 µM
  pIC50: < 4.00
  LC50: > 100 µM
  TGI: > 100 µM
HL-60(TB)
  growth at 0.001 µM: 92%
[1]
  growth at 0.001 µM: 107%
SNB-75 [2]
  growth at 10 µM: -45%
SF-295
  growth at 0.01 µM: 90%
SK-MEL-2
  growth at 0.01 µM: 105%
RXF 393 [3]
  growth at 0.1 µM: 82%
OVCAR-5 [4]
  growth at 10 µM: 118%
786-0
  growth at 10 µM: 10%
MCF7 [5]
  growth at 10 µM: 70%
MDA-MB-231
  growth at 0.1 µM: 84%
NCI-H522
  growth at 1 µM: 90%
OVCAR-5 [6]
  growth at 0.01 µM: 100%
CAKI-1
  growth at 0.01 µM: 92%
RXF 393 [7]
  growth at 1 µM: -52%
MCF7 [8]
  growth at 1 µM: 90%
NCI-H460
  growth at 10 µM: 88%
SNB-75 [9]
  TGI: 100 µM and 27.5 µM
SNB-75 [9]; Homo sapiens, SNB-75, 48 h
  GI50: 38.7 µM
  pIC50: 5.27
  CC50: > 100 µM
U-251
  TGI: > 100 µM
U-251; Homo sapiens, U-251, 48 h
  GI50: 5.36 µM
  pIC50: 4.46
  CC50: > 100 µM
Malme-3M; Homo sapiens, Malme-3M, 48 h
  TGI: > 100 µM
Malme-3M; Homo sapiens, Malme-3M, 48 h, read-out: LC50 (the source's name)
  CC50: > 100 µM
Malme-3M; malme-3m
  IC50: Not Active

## CC(=O)Nc1cccc(-c2ccc(-c3ccnc(NC(=O)Nc4cc(C(F)(F)F)cc(C(F)(F)F)c4)n3)cn2)c1.Cl
OVCAR-8; Homo sapiens, OVCAR-8, 48 h
  GI50: 2.07 µM
  TGI: 5.93 µM
  CC50: 26.4 µM
OVCAR-8; Homo sapiens, OVCAR-8, 48 h, read-out: IC50
  pIC50: 5.68
BT-549
  GI50: 7.07 µM
  pIC50: 5.15
  TGI: 20.4 µM
  CC50: 46.3 µM
MDA-MB-468
  GI50: 0.837 µM
  pIC50: 6.08
  LC50: 5.85 µM
  TGI: 2.35 µM
HL-60(TB)
  growth at 0.001 µM: 95%
[1]
  growth at 0.001 µM: 90%
SNB-75 [2]
  growth at 10 µM: -57%
SF-295
  growth at 0.01 µM: 94%
SK-MEL-2
  growth at 0.01 µM: 94%
OVCAR-5 [4]
  growth at 10 µM: -96%
786-0
  growth at 10 µM: 100%
[10]
  inhibition: < 50%
[11]
  inhibition: < 50%
[12]
  inhibition: < 50%
MDA-MB-231
  growth at 0.1 µM: 77%
NCI-H522
  growth at 1 µM: -22%
OVCAR-5 [6]
  growth at 0.01 µM: 82%
CAKI-1
  growth at 0.01 µM: 104%
[13]
  inhibition: < 50%
[14]
  inhibition: < 50%
NCI-H460
  growth at 10 µM: -60%
SNB-75 [9]; Homo sapiens, SNB-75, 48 h
  GI50: 10.9 µM
  pIC50: 4.96
  TGI: 30.5 µM
  CC50: 85.8 µM
U-251; Homo sapiens, U-251, 48 h
  GI50: 2 µM
  pIC50: 5.70
  TGI: 5.32 µM
  CC50: 18.9 µM
Malme-3M
  LC50: inactive
Malme-3M; Homo sapiens, Malme-3M, 48 h
  GI50: 2.01 µM
  TGI: 4.48 µM
Malme-3M; Homo sapiens, Malme-3M, 48 h, read-out: IC50
  pIC50: 5.70
